Measured values taken from ChEMBL document CHEMBL1139875, “Discovery of 4-aminobutyric acid derivatives possessing anticonvulsant and antinociceptive activities: a hybrid pharmacophore approach” (2007).
The source made the active and inactive calls. No cut-off for these calls is given here.

Key:
Rattus norvegicus [1] = test: Effect on spontaneous pain in Sprague-Dawley rat SNL model assessed as duration of paw withdrawal at 100 mg/kg, ip after 1 hr; assay type: functional; details: route intraperitoneal
Outline: (§1)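 Rats underwent left L5 spinal nerve ligation (Kim and Chung) under i.p. pentobarbital (65 mg/kg). Spontaneous pain is recorded for 5 min after 10 min acclimatization, as cumulative duration the ipsilateral paw is lifted, excluding locomotor lifts. Dosing is 100 mg/kg i.p. in 30% v/v PEG 400/water, with testing at 0.5–2.5 h. Four rats, mean ± SEM versus predrug, one-way ANOVA with Bonferroni.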

Rattus norvegicus [2] = test: Anti-cold allodynia effect in Sprague-Dawley rat CCI model assessed as duration of paw withdrawal at 100 mg/kg, ip after 0.5 hr; assay type: functional; details: route intraperitoneal
Outline: (§2)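 CCI by sciatic nerve ligation under pentobarbital (65 mg/kg i.p.). Rats tested at baseline and 9 days post-surgery; those with allodynia dosed i.p. 100 mg/kg, vehicle 30% v/v PEG 400 in water. Acetone (100-200 µL) misted on midplantar affected paw; withdrawal duration recorded, three samples averaged, at least 3 min apart; n = 4.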

Mus musculus [3] = test: Anticonvulsant activity in Swiss Albino mouse at 300 mg/kg, ip after 0.5 hr by scSTY test; assay type: functional, organism-based; design: dose 300 mg/kg
Outline: (§3)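 Mice (Swiss, 20-25 g) given i.p. doses of 30, 100 and 300 mg/kg under ADD program protocols, three per group, examined at 0.5 and 4 h in MES, scPTZ, scSTY or scPIC seizure tests. Value is the minimum dose protecting half or more of the mice.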

Rattus norvegicus [4] = test: Effect on spontaneous pain in Sprague-Dawley rat SNL model assessed as duration of paw withdrawal at 100 mg/kg, ip after 0.5 hr; assay type: functional; details: route intraperitoneal; outline: as §1
Mus musculus [5] = test: Anticonvulsant activity in Swiss Albino mouse at 300 mg/kg, ip after 4 hrs by MES test; assay type: functional, organism-based; design: dose 300 mg/kg; outline: as §3
Rattus norvegicus [6] = test: Anti-cold allodynia effect in Sprague-Dawley rat CCI model assessed as duration of paw withdrawal 100 mg/kg, ip after 1.5 hr; assay type: functional; details: route intraperitoneal; outline: as §2
Rattus norvegicus [7] = test: Effect on spontaneous pain in Sprague-Dawley rat CCI model assessed as duration of paw withdrawal at 100 mg/kg, ip after 1 hr; assay type: functional; details: route intraperitoneal
Outline: (§4)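 CCI rats (n = 4) dosed 100 mg/kg i.p. (vehicle 30% v/v PEG 400 in water). After 10 min acclimatization in a cage 5 cm above ground, cumulative time the ipsilateral paw was held off the floor over 5 min recorded, excluding locomotion lifts. Mean ± SEM; ANOVA/Bonferroni versus predrug.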

Rattus norvegicus [8] = test: Effect on spontaneous pain in Sprague-Dawley rat CCI model assessed as duration of paw withdrawal at 100 mg/kg, ip after 2.5 hrs; assay type: functional; details: route intraperitoneal
Outline: (§5)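 Unilateral CCI of sciatic nerve (Bennett and Xie) in Sprague-Dawley rats under i.p. pentobarbital sodium (65 mg/kg). Spontaneous pain is scored over 5 min after 10 min acclimatization, as cumulative time the ipsilateral paw is held off the floor. Paw lifts from locomotion or repositioning are excluded. Drug is given at 100 mg/kg i.p. with 30% v/v PEG 400 vehicle. Mean ± SEM, n = 4, compared with predrug by ANOVA/Bonferroni.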

Mus musculus [9] = test: Neurotoxicity in Swiss Albino mouse at 300 mg/kg, ip after 4 hrs by rotarod test; assay type: functional, organism-based; design: dose 300 mg/kg
Outline: (§6)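 Swiss mice (20-25 g) are trained on an accelerating rotorod (10 rpm, 3.2 cm rod), then injected i.p. at 30, 100 or 300 mg/kg, with three per group. Neurotoxicity means failure to keep equilibrium for at least 1 min in each of three trials, checked at 0.5 and 4 h. The value reported is the minimum dose affecting half or more of the mice.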

Rattus norvegicus [10] = species on record: Rattus norvegicus; test: Anti-dynamic allodynic effect in Sprague-Dawley rat CCI model assessed as latency to paw withdrawal after 1.5 hr; assay type: functional
Outline: (§7)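 Rats with sciatic nerve chronic constriction injury (pentobarbital 65 mg/kg i.p. anaesthesia), baseline and day 9 testing, then drug per randomization table. After 10 min acclimatization, affected plantar surface stroked mildly with a cotton-bud; paw lift recorded. n = 4; retested 0.5-2.5 h post-dose.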

Mus musculus [11] = test: Analgesic activity in Swiss Albino mouse assessed as inhibition of acetic acid-induced writhing responses at 100 mg/kg, ip; assay type: functional; details: route intraperitoneal
Outline: (§8)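 Mice in groups of six dosed i.p. at 100 mg/kg, controls receiving 30% v/v PEG 400 in water. Writhing induced by i.p. 0.1 mL of 3% v/v acetic acid 1 h after drug. Writhes (abdominal stretch with at least one hind limb extended) counted over 30 min; % inhibition calculated. Mean ± SEM, Student's t test.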

Rattus norvegicus [12] = species on record: Rattus norvegicus; test: Anti-dynamic allodynic effect in Sprague-Dawley rat CCI model assessed as latency to paw withdrawal after 0.5 hr; assay type: functional; outline: as §7
Rattus norvegicus [13] = test: Effect on spontaneous pain in Sprague-Dawley rat CCI model assessed as duration of paw withdrawal at 100 mg/kg, ip after 2 hrs; assay type: functional; details: route intraperitoneal; outline: as §5
Mus musculus [14] = test: Anticonvulsant activity in Swiss Albino mouse at 100 mg/kg, ip after 4 hrs by scPIC test; assay type: functional, organism-based; design: dose 100 mg/kg; outline: as §3
Mus musculus [15] = test: Analgesic activity in Swiss Albino mouse assessed as number of acetic acid-induced writhing per 30 min after 100 mg/kg, ip; assay type: functional; details: route intraperitoneal; outline: as §8
Rattus norvegicus [16] = species on record: Rattus norvegicus; test: Anti-dynamic allodynic effect in Sprague-Dawley rat CCI model assessed as latency to paw withdrawal after 1 hr; assay type: functional; outline: as §7
Mus musculus [17] = test: Anticonvulsant activity in Swiss Albino mouse at 300 mg/kg, ip after 0.5 hr by scPTZ test; assay type: functional, organism-based; design: dose 300 mg/kg; outline: as §3
Mus musculus [18] = test: Neurotoxicity in Swiss Albino mouse at 300 mg/kg, ip after 0.5 hr by rotarod test; assay type: functional, organism-based; design: dose 300 mg/kg; outline: as §6
Mus musculus [19] = test: Anticonvulsant activity in Swiss Albino mouse at 300 mg/kg, ip after 0.5 hr by MES test; assay type: functional, organism-based; design: dose 300 mg/kg; outline: as §3
Rattus norvegicus [20] = species on record: Rattus norvegicus; test: Anti-dynamic allodynic effect in Sprague-Dawley rat CCI model assessed as latency to paw withdrawal after 2 hr; assay type: functional; outline: as §7
Rattus norvegicus [21] = test: Effect on spontaneous pain in Sprague-Dawley rat SNL model assessed as duration of paw withdrawal at 100 mg/kg, ip after 2.5 hrs; assay type: functional; details: route intraperitoneal; outline: as §1
Mus musculus [22] = test: Anticonvulsant activity in Swiss Albino mouse at 300 mg/kg, ip after 4 hrs by scSTY test; assay type: functional, organism-based; design: dose 300 mg/kg; outline: as §3
Rattus norvegicus [23] = test: Effect on spontaneous pain in Sprague-Dawley rat SNL model assessed as duration of paw withdrawal at 100 mg/kg, ip after 2 hrs; assay type: functional; details: route intraperitoneal; outline: as §1
Rattus norvegicus [24] = test: Anti-cold allodynia effect in Sprague-Dawley rat CCI model assessed as duration of paw withdrawal 100 mg/kg, ip after 2 hr; assay type: functional; details: route intraperitoneal; outline: as §2
Rattus norvegicus [25] = test: Effect on spontaneous pain in Sprague-Dawley rat CCI model assessed as duration of paw withdrawal at 100 mg/kg, ip after 0.5 hr; assay type: functional; details: route intraperitoneal; outline: as §4
Rattus norvegicus [26] = test: Anti-cold allodynia effect in Sprague-Dawley rat CCI model assessed as duration of paw withdrawal 100 mg/kg, ip after 2.5 hr; assay type: functional; details: route intraperitoneal; outline: as §2
Rattus norvegicus [27] = test: Anti-cold allodynia effect in Sprague-Dawley rat CCI model assessed as duration of paw withdrawal 100 mg/kg, ip after 1 hr; assay type: functional; details: route intraperitoneal; outline: as §2
Rattus norvegicus [28] = test: Effect on spontaneous pain in Sprague-Dawley rat CCI model assessed as duration of paw withdrawal at 100 mg/kg, ip after 1.5 hrs; assay type: functional; details: route intraperitoneal; outline: as §5
Rattus norvegicus [29] = species on record: Rattus norvegicus; test: Anti-dynamic allodynic effect in Sprague-Dawley rat CCI model assessed as latency to paw withdrawal after 2.5 hr; assay type: functional; outline: as §7
Rattus norvegicus [30] = test: Effect on spontaneous pain in Sprague-Dawley rat SNL model assessed as duration of paw withdrawal at 100 mg/kg, ip after 1.5 hrs; assay type: functional; details: route intraperitoneal; outline: as §1

In the case of `O=C(O)CCCNC(=O)NN=C(Cc1ccccc1)Cc1ccccc1`, the Activity (Rattus norvegicus [1]) is reported as 7.9 s, the Activity (Rattus norvegicus [2]) is reported as 24.6 s and the Activity (Mus musculus [3]) is reported as “Active”. The Activity (Rattus norvegicus [4]) was 22.2 s, the Activity (Mus musculus [5]) was “inactive” and the Activity (Rattus norvegicus [6]) was 10.4 s. The Activity (Rattus norvegicus [7]) was 9.7 s, the Activity (Rattus norvegicus [8]) was 8.5 s and the Activity (Mus musculus [9]) was “inactive”. The Activity (Rattus norvegicus [10]) was 10.9 s, the inhibition in vivo at 100 mg/kg (Mus musculus [11]) was 94% and the Activity (Rattus norvegicus [12]) was 12 s. For the same compound, the Activity (Rattus norvegicus [13]) was 3.2 s, the Activity (Mus musculus [14]) was “Active” and the Activity (Mus musculus [15]) was 10.3. For the same compound, the Activity (Rattus norvegicus [16]) was 13.5 s, the Activity (Mus musculus [17]) was “inactive” and the Activity (Mus musculus [18]) was “inactive”. The Activity (Mus musculus [19]) was “inactive”, the Activity (Rattus norvegicus [20]) was 10.9 s and the Activity (Rattus norvegicus [21]) was 7.4 s. For the same compound, the Activity (Mus musculus [22]) was “Active”, the Activity (Rattus norvegicus [23]) was 11.8 s and the Activity (Rattus norvegicus [24]) was 9.1 s. The Activity (Rattus norvegicus [25]) was 9.2 s, the Activity (Rattus norvegicus [26]) was 8.3 s and the Activity (Rattus norvegicus [27]) was 11.6 s. For the same compound, the Activity (Rattus norvegicus [28]) was 1.3 s, the Activity (Rattus norvegicus [29]) was 10.3 s and the Activity (Rattus norvegicus [30]) was 8.9 s.
